High-throughput results from PubChem.
Hits are enriched below; roughly 5.8% of the tested compounds scored in any of these assays.
GASC1 inh: inhibitors of human demethylase GASC-1 KDM4C. actives 0.15% (n = 96,000). AID 720574. Q9H3R0. inhibition, % at 12.5 µM. GST-KDM4C 2-372, H3K9me3 peptide, LANCE TR-FRET;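 active = mean replicate inhibition above about 25%, with at least 55% of replicates also reaching it, limit read from the data, passing the limit was not always enough; inconclusive = only one of those two conditions met; inactive = neither condition met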
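Material: GST-tagged GASC-1 (JMJD2C) catalytic fragment, aa 2-372. Input: enzyme final amount 10 nM. Medium: HEPES buffer, pH 7.5, plus ascorbate. Reagent: H3K9me3 peptide substrate, Fe(II), 2-oxoglutarate. Doses: single dose. Times: reaction 30 min RT, detection step 1 h RT. Measured by: LANCE TR-FRET. Evaluation: Fall in 671/618 emission ratio as inhibition.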
Pf Dd2 growth: inhibitors of Plasmodium falciparum Dd2 growth. P. falciparum Dd2 growth, SYBR Green, 72 h; stronger effect = lower value. activity change, % at 10 µM. actives 2.3% (n = 94,000). AID 1159554; in the data active = activity change below about -80%; inconclusive = no clear call, values can overlap the other calls
T cruzi growth-1: inhibitors of T. cruzi proliferation. T. cruzi beta-gal in NIH3T3, GalScreen luminescence, 90 h. inhibition, % at 8.34 µM. actives 5.9% (n = 77,000);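 active = mean inhibition above about 93%, with at least 55% of replicates each passing it, limit read from the data, passing the limit was not always enough; inconclusive = only one of those two conditions holds; inactive = neither condition holds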
IDH1 mut inh: inhibitors of human IDH1 R132H; actives 0.18% (n = 70,000); O75874; inhibition, % at 10 µM; IDH1 R132H reductase, diaphorase/resazurin fluorescence, 60 min; in the data active = inhibition above about 34%; inconclusive = no clear call, values can overlap the other calls; inactive = below about 11%;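 note: 0% = DMSO and 100% = no enzyme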
Target sequence (O75874 whole entry R132H): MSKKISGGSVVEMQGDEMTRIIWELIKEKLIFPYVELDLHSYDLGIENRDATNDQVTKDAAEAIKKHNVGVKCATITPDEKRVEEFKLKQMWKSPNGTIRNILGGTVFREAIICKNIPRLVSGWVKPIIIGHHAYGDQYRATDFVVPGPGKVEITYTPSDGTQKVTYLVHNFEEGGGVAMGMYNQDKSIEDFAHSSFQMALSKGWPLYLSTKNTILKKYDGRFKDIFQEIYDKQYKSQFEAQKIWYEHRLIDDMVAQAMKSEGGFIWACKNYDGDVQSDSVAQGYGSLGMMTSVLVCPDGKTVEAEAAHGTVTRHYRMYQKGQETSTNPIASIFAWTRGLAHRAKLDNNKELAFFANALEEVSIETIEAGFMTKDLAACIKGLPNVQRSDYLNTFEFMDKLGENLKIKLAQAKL
T cruzi growth-2: inhibitors of T. cruzi proliferation. shares compounds with T cruzi growth-1. T. cruzi beta-gal in NIH3T3, GalScreen luminescence, 90 h. inhibition, % at 8.35 µM. actives 72% (n = 5,600). AID 651739;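 active = mean replicate inhibition above about 95% and at least 55% of replicates individually reaching it, limit read from the data; inconclusive = only one of the two criteria is met; inactive = neither criterion is met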
T cruzi growth-3: inhibitors of T. cruzi proliferation; shares compounds with T cruzi growth-1; T. cruzi beta-gal in NIH3T3, GalScreen luminescence, 90 h; inhibition, % at 2.09 µM; actives 21% (n = 5,600); AID 651740;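 active = mean inhibition above about 95%, with at least 55% of replicates also reaching it, limit read from the data; inconclusive = meets just one of the two conditions; inactive = meets neither condition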;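 note: plate controls were neutral control median for no effect and positive control median for full effect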
NIH3T3 tox: NIH/3T3 (mouse) viability loss; shares compounds with T cruzi growth-1; NIH/3T3 viability, CellTiter-Glo ATP luminescence, 90 h; cytotoxicity (signal decrease), % at 8.35 µM; actives 14% (n = 5,600);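 active = mean signal decrease across replicates above about 35% based on untreated-well scatter, with enough replicates individually passing, limit read from the data; inconclusive = no rule stated though some were filed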;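 note: 0% = median of neutral control wells and 100% = median of positive control wells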
3T3 cytotox 2: cytotoxicity in mouse NIH/3T3 fibroblasts. shares compounds with T cruzi growth-1. NIH/3T3 viability, CellTiter-Glo ATP luminescence, 90 h. inhibition, % at 24.9 µM. actives 56% (n = 5,600);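 active = mean loss of cell viability signal at or above a set limit, and enough replicates individually reaching it; inconclusive = meets only the mean limit or only the replicate share; inactive = meets neither condition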;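 note: 0% = median of neutral control wells and 100% = median of positive control wells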
* hit, by the source's call; u = inconclusive; x = not tested or not shown.

SMILES	GASC1 inh	Pf Dd2 growth	T cruzi growth-1	IDH1 mut inh	T cruzi growth-2	T cruzi growth-3	NIH3T3 tox	3T3 cytotox 2
CCC(=O)NC[C@H]1[C@@H](c2ccc(-c3cccc(F)c3)cc2)[C@H](CO)N1C(=O)CC	-3	19	30	x	x	x	x	x
C[C@@H]1CCCCO[C@@H](CN(C)S(=O)(=O)c2ccc(F)cc2)[C@H](C)CN([C@H](C)CO)C(=O)c2cc(NC(=O)Cc3ccccc3)ccc2O1	-1	-77	49	0	x	x	x	x
O=C(Oc1ccc2ccccc2c1)c1ccccc1S(=O)(=O)c1ccccc1[N+](=O)[O-]	x	x	x	1	x	x	x	x
COc1ccc(-c2nnc(SCC(N)=O)n2-c2cccc(C(F)(F)F)c2)cc1OC	x	x	x	0	x	x	x	x
Cc1cc(C(=O)Nc2cccc3c2O[C@@H](CN(C)Cc2ccc(C(=O)O)cc2)[C@@H](C)CN([C@@H](C)CO)C3=O)n(C)n1	-1	-7	x	-1	x	x	x	x
CCCC(=O)c1ccc(OCc2nc3ccccc3[nH]2)cc1	x	x	x	0	x	x	x	x
COc1ccc(C#Cc2ccc([C@H]3[C@H]4CN(C(=O)c5ccncc5)CCCCN4[C@H]3CO)cc2)cc1	0	3	105*	x	64	-18	50*	54*
COc1ccc(CN(C)C[C@@H]2OCCCC[C@@H](C)Oc3ccc(NC(=O)Nc4cccc5ccccc45)cc3C(=O)N([C@@H](C)CO)C[C@H]2C)cc1	14	-59	79	0	x	x	x	x
C[C@H]1CN([C@@H](C)CO)C(=O)CCCn2cc(nn2)CO[C@@H]1CN(C)Cc1ccc(Cl)c(Cl)c1	0	20	-65	-1	x	x	x	x
O[C@@H]1[C@@H](O)[C@H](OC/C=C/c2ccccc2)O[C@H](CO[C@@H]2OC[C@H](O)[C@H](O)[C@H]2O)[C@H]1O	x	x	x	0	x	x	x	x
C[C@@H]1CN([C@H](C)CO)S(=O)(=O)c2ccc(C#Cc3ccc(F)cc3)cc2O[C@H]1CN(C)C(=O)c1ccccn1	3	-50	88	x	x	x	x	x
C[C@@H]1CN([C@H](C)CO)C(=O)c2cc(C#Cc3cccc(F)c3)cnc2O[C@H]1CN(C)C(=O)C1CCCCC1	-1	-71	101*	0	110*	84	-2	103*
C[C@@H]1CN([C@@H](C)CO)C(=O)c2cccc(NC(=O)Nc3ccc(F)cc3)c2O[C@H]1CN(C)Cc1ccc(Cl)c(Cl)c1	-5	-31	71	x	x	x	x	x
C[C@@H]1CCCCO[C@@H](CN(C)Cc2ccc3c(c2)OCO3)[C@@H](C)CN([C@H](C)CO)C(=O)c2cc(NC(=O)Nc3cccc4ccccc34)ccc2O1	-2	31	93	x	x	x	x	x
COc1ccc(-c2ccc(CCC(=O)O)n2-c2ccc(C(=O)O)cc2)cc1	x	x	x	1	x	x	x	x
O=C(Nc1nccs1)[C@@H]1[C@@H](CO)[C@@H]2Cn3c(cccc3=O)[C@@H]2N1C(=O)C1CCC1	1	13	101*	x	1	-13	3	1
COc1cccc(C(=O)Nc2ccc3c(c2)OC[C@H](C)N(CCc2ccccc2)C[C@H](C)[C@@H](OC)CN(C)C3=O)c1	-2	-52	116*	0	103*	77	-6	8
C[C@@H]1CCCCO[C@H](CN(C)C(=O)Nc2ccc(C(F)(F)F)cc2)[C@@H](C)CN([C@@H](C)CO)C(=O)c2cc(NC(=O)NC3CCCCC3)ccc2O1	-2	-90*	121*	x	105*	115*	-1	18
CNC[C@@H]1Oc2cc(C#Cc3ccccc3OC)ccc2S(=O)(=O)N([C@H](C)CO)C[C@H]1C	-2	x	102*	-2	102*	69	27	103*
C[C@H]1CN([C@@H](C)CO)C(=O)c2cc(NC(=O)C3CCCCC3)ccc2O[C@@H]1CN(C)Cc1ccc(-c2ccccc2)cc1	0	-42	104*	x	109*	70	33	21
COc1cc([C@@H](O)[C@@H](CO[C@@H]2O[C@H](CO)[C@@H](O)[C@H](O)[C@H]2O)Oc2ccc(/C=C/CO)cc2OC)ccc1O	x	x	x	0	x	x	x	x
O=C(Cc1ccccc1)N1CC[C@H]2[C@H](CO)Nc3ccc(C#Cc4ccccc4)cc3[C@H]21	-3	-30	119*	x	105*	57	14	75*
CN1C(=O)c2ccccc2C(C(=O)NCc2ccco2)C1c1cn(C)c2ccccc12 (configuration not stated)	x	x	x	1	x	x	x	x
O=C(C[C@@H]1CC[C@@H](NC(=O)Nc2ccccc2)[C@H](CO)O1)NCc1ccccn1	0	10	108*	0	-12	-4	-9	3
COc1ccccc1-c1nnc(SCC(=O)c2ccc(NC(C)=O)cc2)o1	x	x	x	0	x	x	x	x
SMILES	GASC1 inh	Pf Dd2 growth	T cruzi growth-1	IDH1 mut inh	T cruzi growth-2	T cruzi growth-3	NIH3T3 tox	3T3 cytotox 2
C[C@H]1CCCCO[C@@H](CN(C)Cc2ccc3c(c2)OCO3)[C@@H](C)CN([C@@H](C)CO)C(=O)c2cc(NC(=O)Nc3cccc4ccccc34)ccc2O1	-3	u	92	-5	x	x	x	x
COc1cccc(NC(=O)N(C)C[C@@H]2Oc3cc(-c4ccccc4F)ccc3S(=O)(=O)N([C@@H](C)CO)C[C@H]2C)c1	-1	-14	68	-3	x	x	x	x
C[C@H](CO)N1C[C@H](C)[C@H](CN(C)Cc2ccc(C(F)(F)F)cc2)Oc2c(NC(=O)Nc3cccc4ccccc34)cccc2C1=O	-3	-39	111*	x	103*	73	34	30*
C[C@H](CO)N1C[C@H](C)[C@H](CN(C)S(=O)(=O)c2cccs2)Oc2c(NC(=O)Nc3ccc(C(F)(F)F)cc3)cccc2C1=O	-2	-39	103*	0	88	58	56*	105*
COc1ccc(NC(=O)Nc2cccc3c2O[C@@H](CN(C)Cc2ccc(Cl)c(Cl)c2)[C@@H](C)CN([C@H](C)CO)C3=O)cc1	x	-35	u	x	111*	61	-1	38*
Cc1cccc(OCCCC(=O)Nc2ccccc2[N+](=O)[O-])c1C	x	x	x	-1	x	x	x	x
Cc1ccccc1S(=O)(=O)N1CC[C@@H]2[C@H]1c1cc(-c3ccc(C#N)cc3)ccc1N[C@@H]2CO	2	9	101*	x	104*	45	16	42*
C[C@@H]1CCCCO[C@@H](CN(C)Cc2ccc(Cl)c(Cl)c2)[C@@H](C)CN([C@@H](C)CO)C(=O)c2cc(NC(=O)Nc3ccccc3)ccc2O1	0	-39	73	x	x	x	x	x
C[C@@H]1CN([C@H](C)CO)C(=O)Cc2cc(NC(=O)Cc3cn(C)c4ccccc34)ccc2O[C@H]1CN(C)Cc1ccc(Cl)c(Cl)c1	-2	-55	u	0	98*	86	18	43*
Cc1ccccc1-c1ccc2c(c1)O[C@H](CN(C)C(=O)Nc1ccccc1)[C@@H](C)CN([C@H](C)CO)S2(=O)=O	-1	-26	u	0	79	-9	18	28*
COc1ccc(CN(C)C[C@H]2OCCCC[C@H](C)Oc3ccc(NC(=O)Nc4ccc(C(F)(F)F)cc4)cc3C(=O)N([C@H](C)CO)C[C@@H]2C)cc1	-3	-37	52	1	x	x	x	x
OC(COc1ccccc1F)Cn1cnc2ccccc21 (configuration not stated)	x	x	x	0	x	x	x	x
COc1ccc(S(=O)(=O)Nc2ccc3c(c2)C(=O)N([C@H](C)CO)C[C@H](C)[C@@H](CN(C)C(=O)NC(C)C)O3)cc1	0	10	-33	0	x	x	x	x
CC/C=C\C[C@@H]1C(=O)C=C[C@@H]1CCCCCCCC(=O)O	x	x	x	5	x	x	x	x
